Source: ChEMBL document CHEMBL4334444, “Studies of Jatrogossone A as a Reactive Oxygen Species Inducer in Cancer Cellular Models” (J Nat Prod, 2019)
The source made the active and inactive calls. The calls are words filed in the database; no cut-off is given here.

Assays:
MCF7 [1] = assay: Induction of ROS generation in human MCF7 cells at 10 to 30 uM incubated for 1 hr in presence of NAC by CellROX green reagent based fluorescence assay; format: functional, cell-based
How it was run: (§1)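 CellROX green ROS assay: cells exposed 1 h at 37 °C (30 μM) with DMSO 0.5% (v/v) negative control, menadione 10 μM positive control, ± NAC (100 μM per figure legend). CellROX green added at 5 μM final, 30 min more; washed, fixed in 4% paraformaldehyde 15 min, fluorescence read at 485 ex/535 em. Mean and SD of at least three experiments; two-way ANOVA.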

MCF7 [2] = assay: Induction of apoptosis in human MCF7 cells assessed as increase in cleaved caspase 7 level at 30 uM by Western blot analysis; format: functional, cell-based
How it was run: (§2)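 Western blot of KOPN-8 and MCF-7 lysates made in RIPA-type buffer (Tris pH 7.5, Triton X-100, deoxycholate, SDS) with protease and phosphatase inhibitors. 30 μg protein per lane was run on 4–12% Bis-Tris SDS-PAGE and transferred to nitrocellulose. Blots were probed for cleaved caspase-7 and PARP-1 and detected with IR-dye secondaries. Menadione served as positive control: 10 μM in KOPN-8, 30 μM in MCF-7. Blots are representative of three independent experiments.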

MCF7 [3] = assay: Induction of apoptosis in human MCF7 cells assessed as increase in cleaved PARP 1 level at 30 uM by Western blot analysis; format: functional, cell-based; how it was run: as §2
KOPN-8 [4] = assay: Induction of apoptosis in human KOPN8 cells assessed as increase in cleaved PARP 1 level at 10 uM by Western blot analysis; format: functional, cell-based; how it was run: as §2
U2OS [5] = assay: Induction of ROS generation in human U2OS cells at 10 to 30 uM incubated for 1 hr by CellROX green reagent based fluorescence assay; format: functional, cell-based
How it was run: (§3)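 CellROX green assay in MCF-7 or U2OS cells. Cells were exposed to test compound for 1 h at 37 °C alongside 0.5% DMSO (negative control) and menadione 10–30 μM (positive control), with or without NAC (50–500 μM) as scavenger. CellROX was then added at 5 μM final for 30 min. Cells were PBS-washed, fixed in 4% paraformaldehyde for 15 min, and fluorescence read at 535 nm.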

MCF7 [6] = assay: Induction of ROS generation in human MCF7 cells at 10 to 30 uM incubated for 1 hr by CellROX green reagent based fluorescence assay; format: functional, cell-based; how it was run: as §1
KOPN-8 [7] = assay: Induction of apoptosis in human KOPN8 cells assessed as increase in cleaved caspase 7 level at 10 uM by Western blot analysis; format: functional, cell-based; how it was run: as §2
U2OS [8] = assay: Induction of ROS generation in human U2OS cells at 10 to 30 uM incubated for 1 hr in presence of NAC by CellROX green reagent based fluorescence assay; format: functional, cell-based; how it was run: as §3
KOPN-8 [9] = assay: Cell cycle arrest in human KOPN8 cells assessed as increase in accumulation at S phase at 2 uM incubated for 24 hrs by propidium iodide staining based flow cytometric analysis; format: functional
How it was run: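 KOPN-8 cells plated at 1.00 × 10^6 cells/plate and held 12 h at 37 °C in 5% CO2, then treated for 24 h. Cells were fixed in cold methanol, RNase-treated and stained with PI (50 μg/mL). Cell-cycle distribution by flow cytometry, with DMSO as vehicle control.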

For `CC1=CC(=O)c2ccccc2C1=O`, the Activity (MCF7 [1]) was “inactive”, the Activity (MCF7 [2]) was “Active” and the Activity (MCF7 [3]) was “Active”. For the same compound, the Activity (KOPN-8 [4]) was “Active”, the Activity (U2OS [5]) was “Active” and the Activity (MCF7 [6]) was “Active”. For the same compound, the Activity (KOPN-8 [7]) was “Active” and the Activity (U2OS [8]) was “inactive”.
`CN[C@@H]1C[C@H]2O[C@@](C)([C@@H]1OC)n1c3ccccc3c3c4c(c5c6ccccc6n2c5c31)C(=O)NC4` was tested, and the Activity (KOPN-8 [9]) was “Active”.
